Experimental data of several laboratories.
Each line is one published result; the experiments were not run side by side. Values after ≈ are worked out from the molar mass of the structure shown.

| SMILES | tested on | test | test system | conditions | endpoint | value |
| --- | --- | --- | --- | --- | --- | --- |
| Cn1c(C(=O)Nc2ccc(Cl)cc2)cc2c(=O)n3ccccc3nc21 | Severe acute respiratory syndrome coronavirus 2 | viral replication | Vero | 10 nM | inhibition | 8% |
| C[C@H]1COCCN1c1nc(NCc2cccnc2C(F)(F)F)c2cccnc2n1 | Clostridioides difficile | microbial growth, broth dilution | R20291 | – | MIC | 64 µg/mL (≈ 158 µM) |
| O=C(O[C@@H]1Cc2c(O)cc(O)cc2O[C@@H]1c1cc(O)c(O)c(O)c1)c1cc(O)c(O)c(O)c1 | Severe acute respiratory syndrome coronavirus 2 | cytopathic effect | Vero C1008 | 3.125 µM | inhibition | 0% |
| CN(C)CCCC1(c2ccc(F)cc2)OCc2cc(C#N)ccc21 (stereo not shown) | Severe acute respiratory syndrome coronavirus 2 | viral replication, inhibitor | A549-ACE2 | – | IC50 | 3.31 µM |
| Cn1c(C(=O)Nc2ccc3c(c2)OCCO3)cc2c(=O)n3ccccc3nc21 | Severe acute respiratory syndrome coronavirus 2 | viral replication | Vero | 1 nM | inhibition | 5.41% |
| Nc1ccn([C@@H]2CS[C@H](CO)O2)c(=O)n1 | Hepatitis B virus | viral replication, qPCR | HepG2.2.15 | 14 days | IC50 | 0.05 µM |
| CN1CCN(CCc2ccc(Cl)c(Cl)c2)CC1 | Severe acute respiratory syndrome coronavirus 2 | viral replication, inhibitor | A549-ACE2 | – | IC50 | 2.51 µM |
| C=C[C@@](C)(/C=C/c1ccc(O)cc1)CCC=C(C)C | Severe acute respiratory syndrome coronavirus 2 | cytopathic effect, inhibitor | Vero C1008 | 12.5 µM | inhibition | 0% |
| [O-][N+]1=C(c2ccc(Cl)cc2)C2=NCCN2c2ccccc21 | Clostridioides difficile | microbial growth | – | – | MIC90 | 0.25 µg/mL (≈ 0.84 µM) |
| Cc1cc(NC(=O)c2cc3c(=O)n4cccc(C)c4nc3n2C)ccc1Br | Severe acute respiratory syndrome coronavirus 2 | viral replication | Vero | 0.1 µM | inhibition | 37.8% |
| CC(C)OC(=O)[C@H](C)N[P@](=O)(CO[C@H](C)Cn1cnc2c(N)ncnc21)Oc1ccccc1 | Hepatitis B virus | viral replication | HepG2.2.15 | 14 days | IC50 | 0.05 µM |
| COc1ccc(C[C@@H]2c3cc(Oc4cc(C[C@@H]5c6cc(O)c(OC)cc6CCN5C)ccc4O)c(OC)cc3CCN2C)cc1 | Severe acute respiratory syndrome coronavirus 2 | cytopathic effect | Vero C1008 | 1.562 µM | inhibition | 0% |
| Cc1cccn2c(=O)c3cc(C(=O)Nc4ccc(N(C)C)cc4)n(C)c3nc12 | Severe acute respiratory syndrome coronavirus 2 | viral replication | Vero | 1 µM | inhibition | 80% |
| Cc1ncc([N+](=O)[O-])n1CCO | Fusobacterium nucleatum | microbial growth | – | – | MIC50 | ≤ 0.06 µg/mL |
| O=C(/C=C/c1ccc(O)c(O)c1/C=C/c1ccc(O)c(O)c1)O[C@H](Cc1ccc(O)c(O)c1)C(=O)O | Severe acute respiratory syndrome coronavirus 2 | cytopathic effect, inhibitor | Vero C1008 | 12.5 µM | inhibition | 0% |
| CN1CCN(C2=Nc3ccccc3Oc3ccc(Cl)cc32)CC1 | Severe acute respiratory syndrome coronavirus 2 | viral replication, inhibitor | A549-ACE2 | – | IC50 | 5.75 µM |
| CC(=O)c1cccc(NC(=O)c2cc3c(=O)n4ccccc4nc3n2C)c1 | Severe acute respiratory syndrome coronavirus 2 | viral replication | Vero | 0.1 µM | inhibition | 77% |
| CC(C)(C)[C@]1(O)CCN2C[C@@H]3c4ccccc4CCc4cccc(c43)[C@H]2C1 | Severe acute respiratory syndrome coronavirus 2 | viral replication | Vero C1008 | – | IC50 | 6.61 µM |
| Cc1ccc(NC(=O)c2cc3c(=O)n4cccc(C)c4nc3n2C)cc1Cl | Severe acute respiratory syndrome coronavirus 2 | viral replication | Vero | 1 nM | inhibition | 8.11% |
| OC(CCN1CCCCC1)(c1ccccc1)C1CCCCC1 (stereo not shown) | Severe acute respiratory syndrome coronavirus 2 | viral replication | A549-ACE2 | – | IC50 | 3.16 µM |
| CC(C)=CCc1c(O)ccc(C(=O)/C=C/c2ccc(O)cc2)c1O | Severe acute respiratory syndrome coronavirus 2 | cytopathic effect | Vero C1008 | 12.5 µM | inhibition | 0% |
| O=[N+]([O-])c1ccc(C2=[N+]([O-])c3ccccc3N3CCN=C23)cc1 | Fusobacterium nucleatum | microbial growth | – | – | MIC50 | ≤ 0.06 µg/mL |
| CC(=O)[C@H]1CC[C@H]2[C@@H]3CCC4=CC(=O)CC[C@]4(C)[C@H]3CC[C@]12C | Severe acute respiratory syndrome coronavirus 2 | viral replication | Vero C1008 | – | IC50 | 9.33 µM |
| CCC(CC)COC(=O)[C@H](C)N[P@](=O)(OC[C@H]1O[C@@](C#N)(c2ccc3c(N)ncnn23)[C@H](O)[C@@H]1O)Oc1ccccc1 | Severe acute respiratory syndrome coronavirus 2 | viral replication | Vero | 10 µM | inhibition | 98% |
| COc1cc2c(cc1OC)CN(CCc1ccc(NC(=O)c3cc(OC)c(OC)cc3NC(=O)c3cnc4ccccc4c3)cc1)CC2 | Severe acute respiratory syndrome coronavirus 2 | viral replication, inhibitor | A549-ACE2 | – | IC50 | 1.48 µM |
| CCc1ccc(NC(=O)c2cc3c(=O)n4ccccc4nc3n2C)cc1 | Severe acute respiratory syndrome coronavirus 2 | viral replication | Vero | 10 nM | inhibition | 6.1% |
| CCN(CC)CCCC(C)Nc1ccnc2cc(Cl)ccc12 (stereo not shown) | Severe acute respiratory syndrome coronavirus 2 | viral replication, inhibitor | Vero C1008 | – | IC50 | 1.58 µM |
| C=CCNC1=C2C[C@@H](C)C[C@H](OC)[C@H](O)[C@@H](C)/C=C(\C)[C@H](OC(N)=O)[C@@H](OC)/C=C\C=C(/C)C(=O)NC(=C(C)C1=O)C2=O | ARPE-19 | cell growth or viability, MTT | – | – | IC50 | > 20 µM |
